Measured values from different studies.
Target: Serine/threonine-protein kinase Nek11 (NEK11, Homo sapiens, UniProt Q8NG66)
Sequence (Q8NG66 1-645, as in one of the studies): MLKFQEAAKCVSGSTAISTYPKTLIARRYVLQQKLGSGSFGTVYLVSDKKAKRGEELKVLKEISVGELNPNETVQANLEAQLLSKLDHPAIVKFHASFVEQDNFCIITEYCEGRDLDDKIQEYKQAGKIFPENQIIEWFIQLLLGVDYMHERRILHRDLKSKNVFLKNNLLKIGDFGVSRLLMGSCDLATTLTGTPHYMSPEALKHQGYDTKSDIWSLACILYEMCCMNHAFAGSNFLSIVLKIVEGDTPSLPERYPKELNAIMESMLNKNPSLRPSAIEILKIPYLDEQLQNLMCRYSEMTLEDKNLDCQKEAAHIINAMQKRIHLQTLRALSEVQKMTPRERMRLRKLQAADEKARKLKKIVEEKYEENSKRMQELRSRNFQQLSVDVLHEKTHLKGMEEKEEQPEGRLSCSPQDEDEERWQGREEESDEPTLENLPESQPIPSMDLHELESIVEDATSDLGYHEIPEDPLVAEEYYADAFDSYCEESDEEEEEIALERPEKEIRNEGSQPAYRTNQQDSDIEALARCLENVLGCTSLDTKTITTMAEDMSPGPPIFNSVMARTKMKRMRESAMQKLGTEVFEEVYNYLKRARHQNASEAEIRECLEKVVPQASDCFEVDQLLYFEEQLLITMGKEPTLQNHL

SMILES | assay | setting | remaining binding [%]
Cc1cnc(Nc2ccc(C(=O)N3CCC(N4CCCC4)CC3)cc2)nc1-c1cc2ccccc2s1 | binding, competition with immobilised ligand | 1 µM | 64
Cc1cc(C)c(-n2ccn3nc(-c4cccnc4)cc23)cc1NC(=O)c1cc(C#N)cc(S(F)(F)(F)(F)F)c1 | cell-free assay, competition with immobilised ligand | 0.1 µM | 86.1
O=C(Nc1c[nH]nc1C(=O)NC1CCNCC1)c1cc(F)cc(F)c1 | binding, competition with immobilised ligand | 1 µM | 91
COc1cnc(Nc2cccc(S(N)(=O)=O)c2)nc1N1CCN(c2ccccc2)C(=O)C1 | binding, competition with immobilised ligand | 1 µM | 90
CNCc1ccccc1-c1csc([C@H](C)Nc2nc(C)nc3cc(OC)c(OC)cc23)c1 | cell-free assay, competition with immobilised ligand | 1 µM | 100
O=C(c1ccc(Nc2ncc(Cl)c(-c3cc4ccccc4s3)n2)cc1)N1CCC(N2CCCC2)CC1 | binding, competition with immobilised ligand | 1 µM | 80
COc1ccc2c(c1)O[C@H](c1ccc(OC)c(OC)c1)C[C@@H]2NC(=O)C1(c2ccc3c(c2)OC(F)(F)O3)CC1 | cell-free assay, competition with immobilised ligand | 1 µM | 88
Nc1ncc2c(n1)-c1c([nH]c3ccc(C#CC4CC4)cc13)CCCC2 | binding, competition with immobilised ligand | 1 µM | 84
CN(CCCC(F)(F)F)c1nccc(-c2cnn3ncccc23)n1 | binding | 1 µM | 100
C=CC(=O)N1CCC(C(=O)NCC(=O)N2CCN(c3nc(-c4cnc(N)nc4C(F)F)nc(N4CCOCC4)n3)CC2)CC1 | binding, competition with immobilised ligand | 1 µM | 69
N[C@@H]1CCN(c2nccc(-c3cnn4ncccc34)n2)C1 | binding | 1 µM | 100
O=C(N[C@H]1CCCCC/C=C\C2C[C@@]2(C(=O)O)NC(=O)[C@@H]2C[C@@H](Oc3ccncc3)CN2C1=O)OC1CCCC1 (some centres unmarked) | binding, competition with immobilised ligand | 1 µM | 100
Cc1cnn2ncc(-c3ccnc(N(C)C)n3)c2c1 | binding | 1 µM | 98
O=C(NCCCN1CCOCC1)c1ccc(Nc2nccc(-c3cc4ccccc4s3)n2)cc1 | binding, competition with immobilised ligand | 1 µM | 75
CN(C)c1nccc(-c2cnn3ncccc23)n1 | binding | 1 µM | 100
CS(=O)(=O)NCC[C@H](NC(=O)c1cncc2c1cnn2-c1ccc(F)cc1)c1ccnc(S(C)(=O)=O)c1 | cell-free assay, competition with immobilised ligand | 1 µM | 100
C[C@@H]1CCN(c2nccc(-c3cnn4ncccc34)n2)C1 | binding | 1 µM | 90
O=C(NCCCC1CCCCC1)c1ccc(CNC(=O)c2cnn(-c3ccccc3)c2C(F)(F)F)cc1 | cell-free assay, competition with immobilised ligand | 0.1 µM | 100
CN(C)c1nccc(-c2cnc3ncccn23)n1 | binding | 1 µM | 81
C[C@@H](c1ccc(-n2cnc3c(N)ncnc32)cc1)N1CCc2nn(C)c(Cc3ccccc3)c2C1=O | binding, competition with immobilised ligand | 0.1 µM | 78
